Laboratory results from ChEMBL document CHEMBL1148918, “New pseudopterosin and seco-pseudopterosin diterpene glycosides from two Colombian isolates of Pseudopterogorgia elisabethae and their diverse biological activities” (J Nat Prod, 2004).
≈ marks a conversion by molar mass, not a printed value.

Key:
Human alphaherpesvirus 1 = test: Antiviral activity against HSV1; type: functional, organism-based
Human alphaherpesvirus 2 = test: Antiviral activity against HSV2; type: functional, organism-based
MCF7 = test: Cytotoxicity against human MCF7 cells relative to control; type: functional; parameters: concentration or dose not given beside the values
How it was run: (§1)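 One-dose primary screen on a three-line panel (MCF-7, NCI-H460, SF268). Growth of treated cells given as percent of untreated controls.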

NCI-H460 = test: Cytotoxicity against human NCI-H460 cells relative to control; type: functional; parameters: concentration or dose not given beside the values; how it was run: as §1
SF-268 = test: Cytotoxicity against human SF268 cells relative to control; type: functional; parameters: concentration or dose not given beside the values; how it was run: as §1
[1] = Cytotoxicity against human NCI60 cells; type: functional
[2] = test system: Mycobacterium tuberculosis; test: Antimycobacterial activity against Mycobacterium tuberculosis H37Rv at 6.25 ug/mL; type: functional
Plasmodium falciparum = test: Antimalarial activity against chloroquine-resistant Plasmodium falciparum W2 after 48 hrs by fluorimetry; type: functional, organism-based; details: W2, 48 h
[3] = (§2) Antiinflammatory activity in LPS-stimulated rat neonatal microglia assessed as inhibition of PMA-induced superoxide anion production preincubated 15 mins prior to PMA challenge; type: functional, cell-based
How it was run: (§3)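 Neonatal rat microglia, 2 × 10^5 cells/well, primed 17 h with LPS (0.3 ng/mL) in DMEM + 10% FBS + penicillin/streptomycin at 35.9 °C, 5% CO2. Cells washed with warm HBSS, given compound (0.01-10 µM) or DMSO vehicle for 15 min, then PMA (1 µM). Triplicate wells, two independent experiments.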

Microglia [4] = test: as §2; type: functional, cell-based; how it was run: as §3
[5] = (§4) Antiinflammatory activity in LPS-stimulated rat neonatal microglia assessed as inhibition of PMA-induced TXB2 production preincubated 15 mins prior to PMA challenge; type: functional, cell-based; how it was run: as §3
Microglia [6] = test: as §4; type: functional, cell-based; how it was run: as §3
[7] = (§5) Antiinflammatory activity in LPS-stimulated rat neonatal microglia assessed as drug level causing 50% PMA-induced LDH release preincubated 15 mins prior to PMA challenge by spectrophotometry; type: functional; how it was run: as §3
Microglia [8] = test: as §5; type: functional; how it was run: as §3
Human betaherpesvirus 5 = test: Antiviral activity against HCMV; type: functional, organism-based
Human alphaherpesvirus 3 = test: Antiviral activity against VZV; type: functional, organism-based

Structure (SMILES)	EC50 (Human alphaherpesvirus 1) [µM]	EC50 (Human alphaherpesvirus 2) [µM]	Activity (MCF7) [%]	Activity (NCI-H460) [%]	Activity (SF-268) [%]	GI50 [1] [µM]	inhibition at 6.25 µg/mL [2] [%]	IC50 (Plasmodium falciparum) [µg/mL]	IC50 [3] [µM]	Activity (Microglia [4])	IC50 [5] [µM]	Activity (Microglia [6])	Activity [7] [µM]	Activity (Microglia [8])	EC50 (Human betaherpesvirus 5) [µM]	EC50 (Human alphaherpesvirus 3) [µM]
Nc1nc2c(ncn2COCCO)c(=O)[nH]1 [ACYCLOVIR]	0.95	0.95	–	–	–	–	–	–	–	–	–	–	–	–	–	–
CC(=O)O[C@@H]1CO[C@H](Oc2c(C)c3c4c(c2O)[C@@H](C)CC[C@@H]4[C@@H](C)C[C@H]3C=C(C)C)[C@@H](O)[C@@H]1O [PSEUDOPTEROSIN U]	–	–	0	0	0	20	43	19 (≈ 40 µM)	14.7	Dose-dependent effect	> 10	Dose-dependent effect	0.7	Dose-dependent effect	–	–
CC(=O)O[C@H]1[C@H](O)[C@H](Oc2c(C)c3c4c(c2O)[C@@H](C)CC[C@@H]4[C@@H](C)C[C@H]3C=C(C)C)O[C@@H](C)[C@H]1O [PSEUDOPTEROSIN Q]	–	–	103	101	107	–	37	15 (≈ 30.7 µM)	11.2	Dose-dependent effect	4.7	Dose-dependent effect	3.4	Dose-dependent effect	–	–
CC(=O)O[C@@H]1[C@@H](Oc2c(C)c3c4c(c2O)[C@@H](C)CC[C@@H]4[C@@H](C)C[C@H]3C=C(C)C)OC[C@@H](OC(C)=O)[C@H]1O [PSEUDOPTEROSIN X]	–	–	–	–	–	–	–	–	10	Dose-dependent effect	> 10	Dose-dependent effect	2.35	Dose-dependent effect	–	–
CC(=O)O[C@@H]1CO[C@H](Oc2c(C)cc3c(c2O)[C@@H](C)CC[C@@H]3[C@@H](C)CCC=C(C)C)[C@@H](O)[C@@H]1O	–	–	–	–	–	–	25	–	> 10	Dose-dependent effect	> 10	Dose-dependent effect	3.6	Dose-dependent effect	–	–
CC(=O)O[C@H]1[C@H](O)[C@@H](Oc2c(C)c3c4c(c2O)[C@@H](C)CC[C@@H]4[C@@H](C)C[C@H]3C=C(C)C)OC[C@H]1O [PSEUDOPTEROSIN V]	–	–	0	0	0	20	25	1 (≈ 2.11 µM)	> 10	Dose-dependent effect	> 10	Dose-dependent effect	2.2	Dose-dependent effect	–	–
CC(=O)O[C@H]1[C@@H](O)[C@H](O)[C@H](Oc2c(C)c3c4c(c2O)[C@@H](C)CC[C@@H]4[C@@H](C)C[C@H]3C=C(C)C)O[C@H]1C [PSEUDOPTEROSIN P]	2.9	2.9	0	0	0	1.7	76	12 (≈ 24.6 µM)	> 10	Dose-dependent effect	> 10	Dose-dependent effect	0.6	Dose-dependent effect	2.9	2.6
CC(=O)O[C@H]1[C@H](O)[C@@H](Oc2c(C)c3c4c(c2O)[C@@H](C)CC[C@@H]4[C@@H](C)C[C@H]3C=C(C)C)OC[C@H]1OC(C)=O [PSEUDOPTEROSIN W]	–	–	0	0	0	–	–	–	> 10	Dose-dependent effect	> 10	Dose-dependent effect	10	Dose-dependent effect	–	–
CC(=O)O[C@@H]1[C@@H](Oc2c(C)cc3c(c2O)[C@@H](C)CC[C@@H]3[C@@H](C)CCC=C(C)C)OC[C@@H](O)[C@H]1O	–	–	–	–	–	–	37	–	> 10	Dose-dependent effect	> 10	Dose-dependent effect	10	Dose-dependent effect	–	–
